Hits are enriched below; roughly 1.6% of the tested compounds scored in any of these assays.
TAG inh – inhibitors of triacylglycerol accumulation, primary screen, cell-based, uHTS, fluorescence, H9c2; H9c2 cells, Nile Red lipid (TAG) fluorescence; cells loaded with 200 µM oleic acid; inhibition, % at 12.5 µM; hit rate 0.66% among 230,000; AID 651582, 2012;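 active = pattern-corrected inhibition of lipid staining of at least 50% with the nuclear-stain viability signal not falling by more than 50%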
SR-BI DiI inh – inhibitors of SR-BI mediated HDL lipid uptake, primary screen, ldlA[mSR-BI] cells, fluorescence, single point. Scavenger receptor class B member 1 (Mus musculus), Q61009. ldlA[mSR-BI] CHO cells, DiI-HDL uptake fluorescence, 3 h. inhibition, % at 12.5 µM. hit rate 0.96% among 320,000. AID 488896, 2010;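 active = mean replicate inhibition of at least 70% and a set share of replicates each scoring 70 or more; inconclusive = meets just one of the two criteria; inactive = fails both criteria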
Target sequence (Q61009 whole entry, looked up): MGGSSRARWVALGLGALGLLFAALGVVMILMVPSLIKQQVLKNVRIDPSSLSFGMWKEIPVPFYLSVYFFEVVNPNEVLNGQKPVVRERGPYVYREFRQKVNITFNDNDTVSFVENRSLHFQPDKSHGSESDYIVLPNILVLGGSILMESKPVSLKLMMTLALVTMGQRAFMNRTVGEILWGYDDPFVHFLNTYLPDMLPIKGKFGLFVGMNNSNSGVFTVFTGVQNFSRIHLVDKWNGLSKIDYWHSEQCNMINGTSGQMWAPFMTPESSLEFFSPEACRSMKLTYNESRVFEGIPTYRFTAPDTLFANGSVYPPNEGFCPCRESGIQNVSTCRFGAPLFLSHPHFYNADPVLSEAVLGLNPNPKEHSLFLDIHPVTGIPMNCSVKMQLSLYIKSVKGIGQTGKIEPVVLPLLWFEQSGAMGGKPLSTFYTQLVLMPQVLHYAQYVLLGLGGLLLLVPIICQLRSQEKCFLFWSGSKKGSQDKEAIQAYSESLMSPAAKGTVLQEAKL
SR-BI uptake up – activators of SR-BI mediated DiI-HDL uptake, primary screen, ldlA[mSR-BI] CHO cells, DiI fluorescence; activation, % at 12.5 µM; hit rate 0.096% among 320,000; AID 504775, 2011; 3 h; 100 = double the neutral-control signal;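 active = mean replicate activation of at least 60% and every replicate at or above 60%; inconclusive = mean or all-replicate condition met, but not both; inactive = mean below 60% and not all replicates reaching 60%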
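Assay system: CHO ldlA[mSR-BI] cells, LDL receptor-null, SR-BI overexpressing; medium: Ham's F12 with 0.5% BSA, HEPES 25 mM, pH 7.4; also added: DiI-HDL 10 µg/mL; timing: 3 h uptake period with compound, 37 °C; signal: DiI fluorescence, bottom read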
Bfl-1 A1 inh – caspase 3/7 activation in MEF A1-2A-BIM cells, primary screen, A1 inhibitor project, cell-based, luminescence, HTS | Caspase-Glo 3/7 luminescence, 3 h; percent of clofoctol response, vehicle zero | caspase activation, % (test concentration not listed) | hit rate 0.066% among 330,000 | AID 2462, 2010;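 active = over half of replicate activation scores above 10%, or exactly half above 10 with the replicate mean above 10; inconclusive = replicate mean below 10 yet half the replicates above 10; inactive = over half of replicates below 10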
Vif imaging – HIV Vif self-association inhibitors, primary screen, imaging, HEK293T, single point. HEK293T cells, Vif self-association by quenched fluorescence, 24 h. inhibition, % at 7.49 µM. hit rate 0.35% among 340,000. AID 602346, 2012; in the data active = inhibition above about 50%, passing the limit was not always enough; inconclusive = no clear call, values can overlap the other calls; inactive = below about 31%
Numbers stand for hits; - = inactive; ? = inconclusive; . = no result shown.

SMILES | TAG inh | SR-BI DiI inh | SR-BI uptake up | Bfl-1 A1 inh | Vif imaging
O=[N+]([O-])c1ccc(Cl)c(/C=N/n2c(COc3ccccc3)n[nH]c2=S)c1 | . | - | - | - | -
CCOc1cc(C(=O)CSc2nnc(CNc3ccc(Cl)cc3)o2)ccc1NC(=O)CC | . | - | - | 8.7 | -
CC(C)NC(=O)C(c1ccc(F)cc1)N(C(=O)CCC(=O)Nc1ccccn1)c1cccc(F)c1 (configuration not stated) | . | - | - | - | 74
Cc1ccccc1/C=C1\SC(=S)N(/N=C/c2cc([N+](=O)[O-])ccc2O)C1=O | . | - | - | - | -
COc1cc(OC)cc(C(=O)NC(C(=O)Nc2ccc3c(c2)OCO3)C(C)C)c1 (configuration not stated) | - | - | - | - | 125
COc1ccccc1NC(=S)N=Nc1c(O)[nH]c2ccc(Br)cc12 | 50.4 | - | - | - | -
CCCCCCCCCCCCCCCC[N+](C)(C)Cc1ccc(F)cc1 | 109.1 | - | - | . | -
CC(=O)n1cc(N(C(=O)CCl)c2ccccc2)c2ccccc21 | 65 | - | - | - | -
CCOC(=O)c1ccc(NC(=O)c2nc[nH]c2C(=O)NCCCNC(=O)c2[nH]cnc2C(=O)Nc2ccc(C(=O)OCC)cc2)cc1 | - | - | - | - | -
O=C(CN1c2cccc3cccc(c23)S1(=O)=O)N1CCN(c2ccccc2)CC1 | - | - | - | - | -
COc1cc(OC)cc(-c2cc3cc(F)ccc3cn2)c1 | - | 74 | - | - | -
O=c1[nH]c2ccc(NCc3ccccc3OCc3ccc(Cl)cc3)cc2[nH]1 | . | 71.7 | - | - | -
CC(=O)C1=CN(Cc2ccccc2)CCC1=O | - | - | 245.3 | . | -
Nc1nnc(SCC(=O)Nc2ccc(Cl)c(C(=O)O)c2)s1 | - | - | - | - | -
O=C(Nc1cccc(C(=O)N2CCCCC2)c1)c1ccccc1Br | - | - | - | - | -
CCN(CC(=O)Nc1c(F)cccc1F)C(=O)c1cccnc1Sc1ccccc1 | - | - | - | - | -
CCCCn1c(NC(=O)c2ccccc2)c(C#N)c2nc3ccccc3nc21 | . | - | - | . | 51.8
CN(C1CCCCC1)S(=O)(=O)c1ccc2c(c1)c(=O)c(C(=O)O)cn2C | - | . | . | . | .
COC(=O)[C@H](CC(C)C)NCc1cccc(CN[C@@H](CC(C)C)C(=O)OC)c1 | - | - | - | - | -
CCC(C)(O)c1[nH]c2ccc(C(=O)OC)cc2c1C (configuration not stated) | - | - | - | - | -
CCCOc1ccccc1/C=C(\C#N)C(=O)Nc1cccnc1 | - | - | - | - | -
Cc1ccc(-c2cc(C(=O)Nc3cc(C)on3)c3ccccc3n2)cc1 | - | 74 | - | - | -
Cc1ccc(-c2nn3c(C)nnc3c3ccccc23)cc1S(=O)(=O)NCCN1CCOCC1 | . | - | - | - | -
O=C(NCc1ccco1)c1ccc(S(=O)(=O)N2CCCc3ccccc32)cc1 | . | 76.1 | - | - | -
O=C(Nc1ccc(Cl)cc1F)C1CCN(S(=O)(=O)c2cccc3nonc23)CC1 | . | - | - | - | -
Nc1nc(Cl)nc(N(c2ccccc2)c2ccccc2)n1 | - | - | - | - | -
O=C1Nc2ccccc2S/C1=C/Nc1cccc(Cl)c1 | - | - | - | - | 123
NC1=NC(=O)/C(=C/c2cn(Cc3ccccc3)c3ccccc23)S1 | - | - | - | - | -
Cn1cc(C(=O)N/N=C/C2=C(N3CCOCC3)C(=C/c3ccc([N+](=O)[O-])cc3)/CC2)ccc1=O | - | . | . | - | -
c1ccc(CCCNCCCn2cnc3c(OCc4ccccc4)ncnc32)cc1 | - | - | - | . | .

Source: PubChem (several laboratories)
